Measured values as given in PubChem BioAssay AID602232 (The Scripps Research Institute Molecular Screening Center, 2012).
Activity calls are given as the source filed them.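 The calls were made as follows: active = normalized ATPase activity over 10% above control, with a t-test p below 0.05 against the vehicle group; inactive = the rest.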

Test: increase of myofibrillar ATP hydrolysis – biochemical, absorbance, porcine cardiac myofibrils, powder samples, mechanism study for cardiac RTF activator project (AID 602232)
Settings: phosphate absorbance 660 nm, at 10 µM, stronger effect = higher value
Summary of the method: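 Medium: pCa buffer, pH 7.0, with EGTA and NTA, EC50 calcium level. Compound: 10 µM single concentration. Reagent: ATP substrate, 3.02 mM final. Repeats: five replicate wells per compound. Signal: phosphate absorbance at 660 nm, Fiske-Subbarow reagent. Schedule: 5 min pre-exposure, 7 min reaction, 25 °C.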

SMILES	normalized ATPase activity
CCN1C(=O)/C(=C/N2CCc3ccccc32)SC1=S	0.984 (inactive)
S=C(Nc1ccc(N2CCOCC2)cc1)Nc1ccc2nc(-c3ccco3)c(-c3ccco3)nc2c1	1.06 (inactive)
CCN(CC)c1ccc(/C=C2\SC(N)=NC2=O)cc1	0.992 (inactive)
CCN1C(=O)/C(=C/C=C2/SCCN2C)SC1=S	1.07 (inactive)
CCOC(=O)c1sc(N)c(C#N)c1COC(=O)CNC(=O)c1cc(OC)c(OC)c(OC)c1	1.11 (active)
Cc1ccc(/C=C2\Oc3c(ccc(O)c3CN3CCN(CCO)CC3)C2=O)cc1	0.928 (inactive)
COc1ccc(-c2nc3ccc(C4=NNC(=O)CC4C)cc3[nH]2)cc1 (stereo not given)	1.05 (inactive)
CCN(CC)c1ccc(/C=c2\sc3nc4ccccc4n3c2=O)c(O)c1	0.988 (inactive)
CN1CCN(CCCN2c3ccccc3Sc3ccc(C(F)(F)F)cc32)CC1	0.986 (inactive)
CCOC(=O)c1cc2n(c1N)-c1ccccc1C2=O	1.03 (inactive)
Cc1cccn2c(=O)c(/C=C3\SC(=S)N(CC(C)C)C3=O)c(NCCCOC(C)C)nc12	1.11 (active)
COc1ccc(OC)c(/C=C2\N=C(c3ccccc3)OC2=O)c1	1.03 (inactive)
CCCN1CCc2c(sc(NC(=S)NC(=O)c3ccccc3)c2C#N)C1	0.984 (inactive)
CC(C)COCC(CN(Cc1ccccc1)c1ccccc1)N1CCCC1 (stereo not given)	1.05 (inactive)
COc1ccccc1NS(=O)(=O)c1cc([N+](=O)[O-])ccc1N/N=C/c1c(C)[nH]c2ccccc12	1.08 (inactive)
